The source of these data is PubChem BioAssay.

Activity calls are given as the source filed them.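 Rule for the calls, unless noted: active = viability at or below 30% in both replicate assays; inconclusive = viability at or below 30% in just one of the two assays; inactive = the rest.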

A short description of experiment [1]: reducers of endogenous Her2 protein level, primary screen, SKBR3 breast tumor cells, AlphaScreen, ATP viability (AID 461;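 active = Her2 level under about 52% in both replicate screens, with viability over 70% of control, limit read from the data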;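 for Her2 level: lower value means less Her2 protein in the cells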;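 for viability: percent of carrier control wells set as 100% viability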). Conditions: 18-24 h, measured here: SKBR3 viability, ATP luminescence, at 10 µM.
In experiment [2] the target is Receptor tyrosine-protein kinase erbB-2 (Homo sapiens) (UniProt P04626). The description is as above. Conditions: 18-24 h, at 10 µM, stronger effect = lower value.
Experiment [3] in a line: SK-BR-3 cell growth inhibitors, pilot screen, 24 h, human (AID 572;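 active = viability at or below 10% of carrier control in both of two separate runs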;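 note: compound exposure lasted between 18 and 24 h rather than exactly 24 h; 100% = carrier-treated control wells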). Conditions: SK-BR-3 viability, CellTiter-Glo luminescence, at 10 µM, stronger effect = lower value. (Cellular ATP, detected with luciferase, serves as a proxy for viable cell number.)
Experiment [4] is described as follows: HUVEC growth inhibition – cell-based, human, primary screen (AID 575).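 Note: 100% = median of untreated cell wells with 0.1% DMSO on each plate.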 Conditions: HUVEC proliferation, CellTiter-Glo luminescence, 72 h; at 10 µM; stronger effect = lower value. The essentials: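 system = HUVEC primary cells | amount = 1250 cells/well | buffer or medium = supplemented EBM, 2% fetal bovine serum | dosing = single-point 10 µM, DMSO 0.1% final | times = 72 h compound incubation | detection = CTG luminescence | read-out = % viability relative to median vehicle-well signal on each plate | control set = vehicle and MePR control wells | format = collagen-coated 384-well format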

A short description of experiment [5]: growth inhibitors of H69AR lung tumor, primary screen, human, duplicate replicates (AID 580;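 active = viability at or under a set limit in both replicates, limit being median viability minus 3 SD, cut at about 48% in these data, passing the limit was not always enough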;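 note: 100% = mean luminescence of untreated wells and 0% = no signal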). Conditions: H69AR lung tumor cells viability, ATP luminescence, 72 h; at 10 µM; stronger effect = lower value.
Experiment [6] is described as follows: reversal of MRP1-mediated doxorubicin resistance, pilot screen, H69AR cells, doxorubicin co-treatment (AID 601;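 active = viability loss from added drug above about 55%, and viability with drug at most 40%, in both replicates, limit read from the data, passing the limit was not always enough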). Conditions: CellTiter-Glo, 72 h, at 10 µM; for differential viability (reversal): stronger effect = higher value.
The nature of experiment [7]: 384-well plate pilot, post-Golgi transport modulator project, inhibition of yeast transport mutant growth (AID 636; in the data active = inhibition above about 31%). Conditions: absorbance 615 nm, about 18 h, stronger effect = higher value.
The nature of experiment [8]: growth suppression of yeast trafficking mutant, preliminary HTS, modulators of trafficking downstream of Golgi apparatus project, 1536-format plate, OD 615 nm (AID 637; in the data active = inhibition above about 30%). Conditions: yeast transport mutant growth, absorbance 615 nm, 18 h; stronger effect = higher value.
The mark [9] stands for this setting: H69AR cells + 2 uM doxorubicin, measured here: viability with 2 uM doxorubicin, stronger effect = lower value.
The mark [10] stands for this setting: H69AR cells, compound alone cytotoxicity.

Sequence of Receptor tyrosine-protein kinase erbB-2 (Homo sapiens) (P04626 whole entry, looked up): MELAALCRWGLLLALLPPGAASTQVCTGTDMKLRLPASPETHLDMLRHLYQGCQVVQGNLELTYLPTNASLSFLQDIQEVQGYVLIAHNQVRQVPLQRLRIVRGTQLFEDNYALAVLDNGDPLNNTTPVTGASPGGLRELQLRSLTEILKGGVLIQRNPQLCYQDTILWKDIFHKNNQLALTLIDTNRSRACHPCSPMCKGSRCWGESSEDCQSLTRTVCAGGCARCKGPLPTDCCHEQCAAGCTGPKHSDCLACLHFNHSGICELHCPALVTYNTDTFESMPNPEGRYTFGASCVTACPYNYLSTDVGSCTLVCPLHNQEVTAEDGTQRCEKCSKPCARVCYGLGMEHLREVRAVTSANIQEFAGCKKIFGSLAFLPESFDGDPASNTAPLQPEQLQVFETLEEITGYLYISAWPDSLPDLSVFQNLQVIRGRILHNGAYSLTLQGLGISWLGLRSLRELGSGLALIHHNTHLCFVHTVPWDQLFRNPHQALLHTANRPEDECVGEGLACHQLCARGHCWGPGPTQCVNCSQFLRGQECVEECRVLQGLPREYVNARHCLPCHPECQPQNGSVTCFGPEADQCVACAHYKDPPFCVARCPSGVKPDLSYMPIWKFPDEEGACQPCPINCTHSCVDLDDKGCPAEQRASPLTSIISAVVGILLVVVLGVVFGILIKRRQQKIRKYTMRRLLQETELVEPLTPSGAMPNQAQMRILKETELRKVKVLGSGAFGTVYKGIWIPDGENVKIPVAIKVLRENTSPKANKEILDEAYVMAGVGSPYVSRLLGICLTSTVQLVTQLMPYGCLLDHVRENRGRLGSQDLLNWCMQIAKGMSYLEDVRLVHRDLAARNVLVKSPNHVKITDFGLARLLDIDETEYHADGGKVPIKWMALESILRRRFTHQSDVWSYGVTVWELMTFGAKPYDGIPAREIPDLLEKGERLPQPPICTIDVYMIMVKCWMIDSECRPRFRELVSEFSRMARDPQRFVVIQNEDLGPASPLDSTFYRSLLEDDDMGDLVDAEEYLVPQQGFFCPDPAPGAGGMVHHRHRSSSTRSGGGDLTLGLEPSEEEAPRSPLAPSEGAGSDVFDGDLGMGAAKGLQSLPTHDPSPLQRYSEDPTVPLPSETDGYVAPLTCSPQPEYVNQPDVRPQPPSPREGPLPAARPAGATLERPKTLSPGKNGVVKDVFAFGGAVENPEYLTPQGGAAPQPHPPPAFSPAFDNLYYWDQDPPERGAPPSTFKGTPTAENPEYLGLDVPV

The term viability denotes a read-out of living cells in per cent, often relative to untreated cells. In general, inhibition refers to the relative decrease from the control value, in per cent. On to `CC(C)(C)C(=O)N=C1SC2CS(=O)(=O)CC2N1c1ccc2c(c1)OCO2` (stereo not given), for which the viability in experiment [1] was 88%; in experiment [3] it was 88% (inactive); in experiment [4], 104% (inactive); in experiment [5], 106% (inactive); in experiment [6] (setting [9]), 95.7%; in experiment [6] (setting [10]), 106%. For the same compound, the Her2 level in experiment [2] was 110% (inactive). For the same compound, the differential viability (reversal) in experiment [6] (H69AR cells + 2 uM doxorubicin) was 10.5% (inactive). Further, the results for the inhibition in experiment [7] and in experiment [8] were 0.79% (inactive) and -7.82% (inactive), respectively.

Consider `OC(CN1CCN(c2ccccn2)CC1)Cn1c2ccccc2c2ccccc21` (stereo not given), for which the viability in experiment [1] is 100%; in experiment [3], 100% (inactive); in experiment [4] it was 67.2% (inactive); in experiment [5], 82.1% (inactive); in experiment [6] (setting [9]), 92.4%; in experiment [6] (setting [10]), 82.1%. Moreover, the Her2 level in experiment [2] is 114% (inactive). Further, in experiment [6] (H69AR cells + 2 uM doxorubicin), the differential viability (reversal) was -10.4% (inactive). Also, the inhibition in experiment [7] was -0.65% (inactive); in experiment [8], 6.5% (inactive).

Regarding `COC(=O)CNC(=O)c1c(C)cc(=O)oc1C`, the viability in experiment [1] was 89.5%; in experiment [3] it was 89.5% (inactive); in experiment [4] it was 90.3% (inactive); in experiment [5] it was 97.1% (inactive); in experiment [6] (setting [9]), 91.4%; in experiment [6] (setting [10]) it was 97.1%. Besides, the Her2 level in experiment [2] was 104% (inactive). For the same compound, the differential viability (reversal) in experiment [6] (H69AR cells + 2 uM doxorubicin) is 5.65% (inactive). Also, the inhibition in experiment [7] was -4.27% (inactive); in experiment [8], -8.55% (inactive).

For the compound `CCn1c(=O)cc(OCC(=O)NCCCN2CC(C)CC(C)C2)c2ccccc21` (stereo not given), the viability in experiment [1] is 101%; in experiment [3], 101% (inactive); in experiment [4] it was 81.3% (inactive); in experiment [5] it was 74.7% (inactive); in experiment [6] (setting [9]), 75.5%; in experiment [6] (setting [10]) it was 74.7%. Further, the Her2 level in experiment [2] was 81% (inactive). Besides, the differential viability (reversal) in experiment [6] (H69AR cells + 2 uM doxorubicin) is -0.8% (inactive). The inhibition in experiment [7] was -7.24% (inactive); in experiment [8], -2.55% (inactive).

Take `CCOc1ccc(C2/C(=C(/O)c3ccc(OC)cc3)C(=O)C(=O)N2c2cc(C)on2)cc1OC` (stereo not given): the viability in experiment [1] was 85%; in experiment [3] it was 85% (inactive); in experiment [4], 82.3% (inactive); in experiment [5], 89.4% (inactive); in experiment [6] (setting [9]) it was 99.7%; in experiment [6] (setting [10]), 89.4%. Further, the Her2 level in experiment [2] is 144% (inactive). In experiment [6] (H69AR cells + 2 uM doxorubicin), the differential viability (reversal) is -10.3% (inactive). For the same compound, the values for the inhibition in experiment [7] and in experiment [8] were 1.45% (inactive) and 10.7% (inactive), respectively.

For the compound `Cc1ccc(-c2noc(C3CCCN(C(=O)c4ccccc4)C3)n2)o1` (stereo not given), the viability in experiment [1] was 86%; in experiment [3], 86% (inactive); in experiment [4], 94.8% (inactive); in experiment [5], 95.1% (inactive); in experiment [6] (setting [9]), 91%; in experiment [6] (setting [10]), 95.1%. For the same compound, in experiment [2], the Her2 level was 95% (inactive). For the same compound, the differential viability (reversal) in experiment [6] (H69AR cells + 2 uM doxorubicin) was 4.09% (inactive). In addition, the inhibition was -5.66% (inactive) in experiment [7] and 0.33% (inactive) in experiment [8].

Take `CC(=O)CCc1c(C)[nH]c2ccccc2c1=O`: the viability was 88.5% in experiment [1]; 88.5% (inactive) in experiment [3]; 99.1% (inactive) in experiment [4]; 93.2% (inactive) in experiment [5]; 93% in experiment [6] (setting [9]); 93.2% in experiment [6] (setting [10]). Further, the Her2 level in experiment [2] is 118% (inactive). In experiment [6] (H69AR cells + 2 uM doxorubicin), the differential viability (reversal) was 0.225% (inactive). Also, the inhibition was 5.84% (inactive) in experiment [7] and 13.1% (inactive) in experiment [8].

As to `Cc1nn(-c2ccccc2)c(Cl)c1C(=O)NCC(=O)O`, the viability in experiment [1] is 100%; in experiment [3], 100% (inactive); in experiment [4], 105% (inactive); in experiment [5] it was 113% (inactive); in experiment [6] (setting [9]) it was 111%; in experiment [6] (setting [10]), 113%. For the same compound, the Her2 level in experiment [2] was 96% (inactive). Also, in experiment [6] (H69AR cells + 2 uM doxorubicin), the differential viability (reversal) is 1.59% (inactive). Further, the inhibition is -6.45% (inactive) in experiment [7] and 0.17% (inactive) in experiment [8].

With `CCC(NC(=O)Nc1cc(OC)c(OC)c(OC)c1)(C(F)(F)F)C(F)(F)F`, the viability in experiment [1] was 112%; in experiment [3], 112% (inactive); in experiment [4], 105% (inactive); in experiment [5] it was 93% (inactive); in experiment [6] (setting [9]) it was 101%; in experiment [6] (setting [10]) it was 93%. The Her2 level in experiment [2] was 83.5% (inactive). In experiment [6] (H69AR cells + 2 uM doxorubicin), the differential viability (reversal) was -7.81% (inactive). In addition, the figures for the inhibition in experiment [7] and in experiment [8] were -4.47% (inactive) and 11% (inactive), respectively.

Regarding `O=C(Nc1cccnc1)c1noc2c1CCCCC2`, the viability is 110% in experiment [1]; 110% (inactive) in experiment [3]; 105% (inactive) in experiment [4]; 87.3% (inactive) in experiment [5]; 90.2% in experiment [6] (setting [9]); 87.3% in experiment [6] (setting [10]). Further, the Her2 level in experiment [2] was 90% (inactive). In experiment [6] (H69AR cells + 2 uM doxorubicin), the differential viability (reversal) is -2.86% (inactive). The inhibition is -0.66% (inactive) in experiment [7] and 9.5% (inactive) in experiment [8].

For `Cc1ccc(S(=O)(=O)Nc2nc3ccccc3nc2NCc2ccco2)cc1`, the viability was 114% in experiment [1]; 114% (inactive) in experiment [3]; 86.7% (inactive) in experiment [4]; 22.5% (active) in experiment [5]; 21.9% in experiment [6] (setting [9]); 22.5% in experiment [6] (setting [10]). For the same compound, the Her2 level in experiment [2] is 93.5% (inactive). In addition, in experiment [6] (H69AR cells + 2 uM doxorubicin), the differential viability (reversal) is 0.645% (inactive). Further, the inhibition is -5.47% (inactive) in experiment [7] and -6.51% (inactive) in experiment [8].

As to `OC(COc1ccccc1)CN1C2=NCCCN2c2ccccc21` (stereo not given), the viability in experiment [1] is 80.5%; in experiment [3], 80.5% (inactive); in experiment [4] it was 97.4% (inactive); in experiment [5], 92.6% (inactive); in experiment [6] (setting [9]) it was 85%; in experiment [6] (setting [10]) it was 92.6%. The Her2 level in experiment [2] was 79.5% (inactive). The differential viability (reversal) in experiment [6] (H69AR cells + 2 uM doxorubicin) is 7.67% (inactive). Besides, the inhibition in experiment [7] is -4.93% (inactive); in experiment [8] it was 3.11% (inactive).

Regarding `O=C(COC(=O)c1ccc(S(=O)(=O)Nc2ccccc2)cc1)NCCN1C(=O)CSC1=O`, the viability in experiment [1] was 107%; in experiment [3], 107% (inactive); in experiment [4], 100% (inactive); in experiment [5], 95.3% (inactive); in experiment [6] (setting [9]), 86%; in experiment [6] (setting [10]) it was 95.3%. For the same compound, the Her2 level in experiment [2] is 108% (inactive). For the same compound, the differential viability (reversal) in experiment [6] (H69AR cells + 2 uM doxorubicin) is 9.27% (inactive). The inhibition in experiment [7] is -5.07% (inactive); in experiment [8], -3.93% (inactive).

As for `O=C(c1ccc2ccccc2n1)N1CCN(c2ccccc2)CC1`, the viability in experiment [1] was 88.5%; in experiment [3], 88.5% (inactive); in experiment [4], 100% (inactive); in experiment [5], 112% (inactive); in experiment [6] (setting [9]), 98.6%; in experiment [6] (setting [10]), 112%. For the same compound, in experiment [2], the Her2 level is 86% (inactive). In addition, the differential viability (reversal) in experiment [6] (H69AR cells + 2 uM doxorubicin) is 13.8% (inactive). Moreover, the inhibition was -4.19% (inactive) in experiment [7] and -3.61% (inactive) in experiment [8].

Consider `CC(=O)N1CCc2cc(Br)cc(S(=O)(=O)NCCCN3CCCC(C)C3)c21` (stereo not given), for which the viability in experiment [1] is 83%; in experiment [3] it was 83% (inactive); in experiment [4] it was 89.9% (inactive); in experiment [5], 91.8% (inactive); in experiment [6] (setting [9]), 91.7%; in experiment [6] (setting [10]) it was 91.8%. For the same compound, the Her2 level in experiment [2] is 93% (inactive). Besides, the differential viability (reversal) in experiment [6] (H69AR cells + 2 uM doxorubicin) was 0.035% (inactive). The inhibition in experiment [7] is -2.57% (inactive); in experiment [8], -3.93% (inactive).
